Source: ChEMBL document CHEMBL4138126, “Synthesis, antiproliferative, anti-tubulin activity, and docking study of new 1,2,4-triazoles as potential combretastatin analogues” (Eur J Med Chem, 2017)

What was measured:
Assay type in all cases: functional
786-0 = assay: Growth inhibition of human 786-0 cells assessed as cell growth at 10 uM after 48 hrs by sulforhodamine B assay; details: 786-0, 48 h, read-out: Activity
How it was run: (§1)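 NCI 60-cell-line panel screen (nine cancer types). Compounds added at single concentration 10^-5 M, cultures incubated 48 h; growth inhibition percentages reported.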

MDA-MB-231 = assay: Growth inhibition of human MDA-MB-231 cells assessed as cell growth at 10 uM after 48 hrs by sulforhodamine B assay; details: MDA-MB-231, 48 h, read-out: Activity; how it was run: as §1
COLO 205 = assay: Growth inhibition of human COLO205 cells assessed as cell growth at 10 uM after 48 hrs by sulforhodamine B assay; details: COLO 205, 48 h, read-out: Activity; how it was run: as §1
ACHN = assay: Growth inhibition of human ACHN cells assessed as cell growth at 10 uM after 48 hrs by sulforhodamine B assay; details: read-out: Activity; how it was run: as §1
Malme-3M = assay: Growth inhibition of human MALME-3M cells assessed as cell growth at 10 uM after 48 hrs by sulforhodamine B assay; details: read-out: Activity; how it was run: as §1
CAKI-1 = assay: Growth inhibition of human CAKI-1 cells assessed as cell growth at 10 uM after 48 hrs by sulforhodamine B assay; details: CAKI-1, 48 h, read-out: Activity; how it was run: as §1
UACC-257 = assay: Growth inhibition of human UACC257 cells assessed as cell growth at 10 uM after 48 hrs by sulforhodamine B assay; details: UACC-257, 48 h, read-out: Activity
How it was run: (§2)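 NCI 60-cell-line panel from nine tumour types (leukaemia, lung, colon, CNS, melanoma, ovarian, renal, prostate, breast). Each compound was added at one single concentration, and cultures were incubated for 48 h. Results are reported as percent growth inhibition.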

SF-268 = assay: Growth inhibition of human SF268 cells assessed as cell growth at 10 uM after 48 hrs by sulforhodamine B assay; details: SF-268, 48 h, read-out: Activity; how it was run: as §1
MDA-MB-435 = assay: Growth inhibition of human MDA-MB-435 cells assessed as cell growth at 10 uM after 48 hrs by sulforhodamine B assay; details: MDA-MB-435, 48 h, read-out: Activity; how it was run: as §1
SF-539 = assay: Growth inhibition of human SF539 cells assessed as cell growth at 10 uM after 48 hrs by sulforhodamine B assay; details: SF-539, 48 h, read-out: Activity; how it was run: as §1
PC-3 = assay: Growth inhibition of human PC3 cells assessed as cell growth at 10 uM after 48 hrs by sulforhodamine B assay; details: PC-3, 48 h, read-out: Activity; how it was run: as §1
TK-10 = assay: Growth inhibition of human TK10 cells assessed as cell growth at 10 uM after 48 hrs by sulforhodamine B assay; details: TK-10, 48 h, read-out: Activity; how it was run: as §2
OVCAR-4 = assay: Growth inhibition of human OVCAR4 cells assessed as cell growth at 10 uM after 48 hrs by sulforhodamine B assay; details: OVCAR-4, 48 h, read-out: Activity; how it was run: as §1
MDA-MB-468 = assay: Growth inhibition of human MDA-MB-468 cells assessed as cell growth at 10 uM after 48 hrs by sulforhodamine B assay; details: MDA-MB-468, 48 h, read-out: Activity; how it was run: as §1
U-251 = assay: Growth inhibition of human U251 cells assessed as cell growth at 10 uM after 48 hrs by sulforhodamine B assay; details: U-251, 48 h, read-out: Activity; how it was run: as §2
SW-620 = assay: Growth inhibition of human SW620 cells assessed as cell growth at 10 uM after 48 hrs by sulforhodamine B assay; details: SW-620, 48 h, read-out: Activity; how it was run: as §2
RXF 393 = assay: Growth inhibition of human RXF393 cells assessed as cell growth at 10 uM after 48 hrs by sulforhodamine B assay; details: RXF 393, 48 h, read-out: Activity; how it was run: as §1
SNB-75 = assay: Growth inhibition of human SNB75 cells assessed as cell growth at 10 uM after 48 hrs by sulforhodamine B assay; details: SNB-75, 48 h, read-out: Activity; how it was run: as §2
SF-295 = assay: Growth inhibition of human SF295 cells assessed as cell growth at 10 uM after 48 hrs by sulforhodamine B assay; details: SF-295, 48 h, read-out: Activity; how it was run: as §1
UO-31 = assay: Growth inhibition of human UO31 cells assessed as cell growth at 10 uM after 48 hrs by sulforhodamine B assay; details: UO-31, 48 h, read-out: Activity; how it was run: as §2
SNB-19 = assay: Growth inhibition of human SNB19 cells assessed as cell growth at 10 uM after 48 hrs by sulforhodamine B assay; details: SNB-19, 48 h, read-out: Activity; how it was run: as §2
OVCAR-3 = assay: Growth inhibition of human OVCAR3 cells assessed as cell growth at 10 uM after 48 hrs by sulforhodamine B assay; details: OVCAR-3, 48 h, read-out: Activity; how it was run: as §1
RPMI-8226 = assay: Growth inhibition of human RPMI8226 cells assessed as cell growth at 10 uM after 48 hrs by sulforhodamine B assay; details: RPMI-8226, 48 h, read-out: Activity; how it was run: as §1
A549 = assay: Growth inhibition of human A549/ATCC cells assessed as cell growth at 10 uM after 48 hrs by sulforhodamine B assay; details: A549, 48 h, read-out: Activity; how it was run: as §1
UACC-62 = assay: Growth inhibition of human UACC62 cells assessed as cell growth at 10 uM after 48 hrs by sulforhodamine B assay; details: UACC-62, 48 h, read-out: Activity; how it was run: as §2
SK-MEL-5 = assay: Growth inhibition of human SK-MEL-5 cells assessed as cell growth at 10 uM after 48 hrs by sulforhodamine B assay; details: SK-MEL-5, 48 h, read-out: Activity; how it was run: as §1
SN12C = assay: Growth inhibition of human SN12C cells assessed as cell growth at 10 uM after 48 hrs by sulforhodamine B assay; details: read-out: Activity; how it was run: as §2
HCC 2998 = assay: Growth inhibition of human HCC2998 cells assessed as cell growth at 10 uM after 48 hrs by sulforhodamine B assay; details: HCC 2998, 48 h, read-out: Activity; how it was run: as §1
SK-MEL-28 = assay: Growth inhibition of human SK-MEL-28 cells assessed as cell growth at 10 uM after 48 hrs by sulforhodamine B assay; details: SK-MEL-28, 48 h, read-out: Activity; how it was run: as §1
K562 = assay: Growth inhibition of human K562 cells assessed as cell growth at 10 uM after 48 hrs by sulforhodamine B assay; details: K562, 48 h, read-out: Activity; how it was run: as §1

SMILES | growth at 10 µM (786-0) | growth at 10 µM (MDA-MB-231) | growth at 10 µM (COLO 205) | growth at 10 µM (ACHN) | growth at 10 µM (Malme-3M) | growth at 10 µM (SF-268) | growth at 10 µM (MDA-MB-435) | growth at 10 µM (SF-539) | growth at 10 µM (PC-3) | growth at 10 µM (TK-10) | growth at 10 µM (OVCAR-4) | growth at 10 µM (MDA-MB-468) | growth at 10 µM (U-251) | growth at 10 µM (SW-620) | growth at 10 µM (RXF 393) | growth at 10 µM (SNB-75) | growth at 10 µM (SF-295) | growth at 10 µM (UO-31) | growth at 10 µM (SNB-19) | growth at 10 µM (OVCAR-3) | further results
CCOc1ccc(-n2nc(C(=O)Nc3ccc(F)c(F)c3)nc2-c2cc(OC)c(OC)c(OC)c2)cc1 | 85% | 63.1% | 63.7% | 64.5% | 86.7% | 84.9% | 70.3% | 96.6% | 47.1% | 87.4% | 66.1% | 98.6% | 70.3% | 89.9% | 84.6% | 74.4% | 60.5% | 42.6% | 86.8% | 61% | growth at 10 µM (CAKI-1): 68.5%; growth at 10 µM (UACC-257): 89.4%; growth at 10 µM (RPMI-8226): 12.3%; growth at 10 µM (A549): 62%
COc1cccc(-n2nc(C(=O)NCc3ccccc3OC)nc2-c2cc(OC)c(OC)c(OC)c2)c1 | 94% | 93% | 101% | 106% | 99.7% | 95.5% | 90.8% | 96.5% | 104% | 81% | 90.8% | 99.9% | 97.1% | 111% | 107% | 63% | 95.1% | 59.1% | 100% | 101% | growth at 10 µM (UACC-62): 97.4%; growth at 10 µM (SK-MEL-5): 107%; growth at 10 µM (SN12C): 94.8%; growth at 10 µM (HCC 2998): 92.1%; growth at 10 µM (SK-MEL-28): 115%; growth at 10 µM (K562): 122%; growth at 10 µM (RPMI-8226): 100%; growth at 10 µM (A549): 92.8%
CCOc1ccc(-n2nc(C(=O)Nc3cc(OC)c(OC)c(OC)c3)nc2-c2cc(OC)c(OC)c(OC)c2)cc1 | 77.1% | 50.5% | 80.3% | 85.7% | 85.2% | 92.1% | 79.6% | 87.8% | 70.2% | 104% | 68.1% | 82% | 85.1% | 95.5% | 83.8% | 65.6% | 95.9% | 52.6% | 82.1% | 86.9% | growth at 10 µM (CAKI-1): 77.4%; growth at 10 µM (UACC-257): 93.1%; growth at 10 µM (RPMI-8226): 55.7%; growth at 10 µM (A549): 86.9%
CCOc1ccc(-n2nc(C(=O)Nc3ccc(OC)c(O)c3)nc2-c2cc(OC)c(OC)c(OC)c2)cc1 | 94.5% | 65.8% | 109% | 91.5% | 114% | 94.1% | 95% | 96.2% | 72% | 107% | 99.8% | 101% | 93.2% | 104% | 112% | 71.2% | 108% | 56% | 91.8% | 97.8% | growth at 10 µM (CAKI-1): 86.1%; growth at 10 µM (UACC-257): 90.8%; growth at 10 µM (RPMI-8226): 67.7%; growth at 10 µM (A549): 94%
